# The source made the active and inactive calls. The calls are words filed in the database; no cut-off is given here.
# What was measured:
# [1] = Toxicity in NMRI mouse assessed as change in body weight at 10 to 20 mg/100g, po administered daily via gavage for 8 days; type: organism-based; details: in vivo, 192 h
# [2] = target: T1, Flavodoxin (Helicobacter pylori (strain ATCC 700392 / 26695) (Campylobacter pylori)) (UniProt O25776); assay: Binding affinity to Helicobacter pylori flavodoxin by thermal upshift assay
# T1 sequence (whole entry): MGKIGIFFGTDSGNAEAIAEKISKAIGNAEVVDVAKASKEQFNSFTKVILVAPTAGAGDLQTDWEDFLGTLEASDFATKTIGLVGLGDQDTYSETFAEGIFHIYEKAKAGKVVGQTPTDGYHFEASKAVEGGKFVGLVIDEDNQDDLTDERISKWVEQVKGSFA
# [3] = target: T1, Flavodoxin (Helicobacter pylori (strain ATCC 700392 / 26695) (Campylobacter pylori)); assay: Inhibition of flavodoxin in Helicobacter pylori ATCC 700392 26695 assessed as reduction in bacterial growth measured after 48 hrs by resazurin staining-based microdilution method; details: Helicobacter pylori 26695
# In short: (§1)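 Broth microdilution in brain heart infusion with 4% FBS. Inoculum diluted to OD600 0.01. Two-fold dilutions from a DMSO stock cover 64–0.031 μg/mL, with DMSO ≤1% v/v. Incubated 48 h at 37 °C under microaerophilic conditions. MIC is the lowest concentration giving complete growth inhibition, read by resazurin colour change and confirmed by spotting on blood agar. Run twice in triplicate.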
# [4] = target: T1, Flavodoxin (Helicobacter pylori (strain ATCC 700392 / 26695) (Campylobacter pylori)); assay: Binding affinity to Helicobacter pylori flavodoxin by isothermal titration calorimetric method
# [5] = system: Staphylococcus aureus; assay: Effect on growth of Staphylococcus aureus ATCC 1228 after 48 hrs by resazurin-dye based microdilution assay; type: organism-based
# [6] = system: Helicobacter pylori; assay: Antibacterial activity against Helicobacter pylori SS1 infected in NMRI mouse assessed as bacterial eradication at 20 mg/100g, po administered daily via gavage for 8 days starting from 1 week post-infection and measured 8 days post-last dose; type: functional, organism-based
# In short: (§2)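 Female 6-week-old SPF NMRI mice, 7 per condition, infected orogastrically on days 1 and 3 with 100 μL Hp SS1 (5 × 10^8 CFU/mL). From day 8, compound given daily by oral gavage for 8 days in 100 μL of 5–10% DMSO/95–90% olive oil. Sacrificed day 24; stomach homogenate CFU/g counted after 5 days microaerophilic culture at 37 °C. Infected vehicle-treated controls; Mann-Whitney U and unpaired t tests, p ≤ 0.05.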
# [7] = Toxicity in NMRI mouse infected with Helicobacter pylori SS1 assessed as change in body weight at 10 to 20 mg/100g, po administered daily via gavage for 8 days starting from 1 week post-infection; type: organism-based; details: in vivo
# In short: (§3)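 Female 6-week-old SPF NMRI mice infected orogastrically with Hp SS1 on days 1 and 3. Compound in 5–10% DMSO/olive oil (100 μL) given by daily oral gavage for 8 days from day 8. Body weight and appetite were monitored during treatment; infected controls received vehicle alone.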
# [8] = Therapeutic index, ratio of MCC50 for human HeLa cells to MIC for inhibition of flavodoxin in Mnz-resistant Helicobacter pylori NCTC 11637 ATCC 43504 assessed as reduction in bacterial growth; type: toxicity; details: read-out: TI
# In short: (§4)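 TI is MCC50/MIC. For MCC50, HeLa cells (30 000/well, DMEM with 10% FBS) were exposed to compound at 25–1000 μM final. Viability by XTT at 450/650 nm; MCC50 is the concentration giving 50% lysis from viability curves. Run twice in triplicate.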
# [9] = Toxicity in NMRI mouse infected with Helicobacter pylori SS1 assessed as change in appetite at 10 to 20 mg/100g, po administered daily via gavage for 8 days starting from 1 week post-infection; type: organism-based; details: in vivo; in short: as §3
# [10] = Cytotoxicity against human HeLa cells assessed as reduction in cell viability by XTT assay; type: cell-based; details: read-out: MCC50
# In short: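 HeLa cells grown in DMEM with 10% FBS, penicillin and streptomycin at 37 °C, 5% CO2; 30 000 cells/well. XTT viability read at 450 and 650 nm. MCC50 (50% lysis) came from viability-versus-concentration curves. Two experiments, each in triplicate.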
# [11] = target: T1, Flavodoxin (Helicobacter pylori (strain ATCC 700392 / 26695) (Campylobacter pylori)); assay: Inhibition of flavodoxin in Mnz-resistant Helicobacter pylori NCTC 11637 ATCC 43504 assessed as reduction in bacterial growth measured after 48 hrs by resazurin staining-based microdilution method; details: Helicobacter pylori NCTC 11637 = CCUG 17874 = ATCC 43504; in short: as §1
# [12] = system: Helicobacter pylori; assay: Antibacterial activity against Helicobacter pylori SS1 infected in NMRI mouse assessed as reduction in gastric colonization at 20 mg/100g, po administered daily via gavage for 8 days starting from 1 week post-infection and measured 8 days post-last dose; type: functional, organism-based; in short: as §2
# [13] = target: T1, Flavodoxin (Helicobacter pylori (strain ATCC 700392 / 26695) (Campylobacter pylori)); assay: Inhibition of flavodoxin in Helicobacter pylori SS1 assessed as reduction in bacterial growth measured after 48 hrs by resazurin staining-based microdilution method; in short: as §1
# [14] = Therapeutic index, ratio of MCC50 for human HeLa cells to MIC for inhibition of flavodoxin in Helicobacter pylori ATCC 700392 26695 assessed as reduction in bacterial growth; type: toxicity; details: HeLa cells versus Helicobacter pylori ATCC 700392 26695, read-out: TI; in short: as §4
# [15] = system: Escherichia coli; assay: Effect on growth of Escherichia coli DH5[alpha] after 48 hrs by resazurin-dye based microdilution assay; type: organism-based
# [16] = Toxicity in NMRI mouse infected with Helicobacter pylori SS1 assessed as change in appetite at 1 to 20 mg/100g, po administered daily via gavage for 8 days starting from 1 week post-infection; type: organism-based; details: in vivo
# In short: (§5)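 Compound in 5–10% DMSO/olive oil (100 μL) given by daily oral gavage for 8 days from day 8. Body weight and appetite were monitored during treatment; infected controls received vehicle alone.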
# [17] = system: Helicobacter pylori; assay: Antibacterial activity against Helicobacter pylori SS1 infected in NMRI mouse assessed as reduction in gastric colonization at 1 to 20 mg/100g, po administered daily via gavage for 8 days starting from 1 week post-infection and measured 8 days post-last dose; type: functional, organism-based
# In short: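 Female 6-week-old SPF NMRI mice, seven per condition, infected orogastrically on days 1 and 3 with 100 μL Hp SS1 (5 × 10^8 CFU/mL). From day 8, 100 μL compound in 5–10% DMSO/95–90% olive oil by daily oral gavage for 8 days. Infected controls got vehicle. Killed day 24; stomach homogenates plated 5 days at 37 °C microaerophilic; CFU/g tissue versus control. Mann-Whitney U and unpaired t tests, p ≤ 0.05.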
# [18] = system: Helicobacter pylori; assay: Antibacterial activity against Helicobacter pylori SS1 infected in NMRI mouse assessed as bacterial eradication at 20 mg/100g, po administered daily via gavage for 8 days starting from 1 week post-infection and measured 8 days post-last dose relative to control; type: functional
# In short: (§6)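 From day 8, 100 μL compound in 5–10% DMSO/95–90% olive oil by daily oral gavage for 8 days. Infected controls got vehicle. Killed day 24; stomach homogenates plated 5 days at 37 °C microaerophilic; CFU/g tissue versus control. Mann-Whitney U and unpaired t tests, p ≤ 0.05.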
# [19] = Toxicity in NMRI mouse infected with Helicobacter pylori SS1 assessed as change in body weight at 1 to 20 mg/100g, po administered daily via gavage for 8 days starting from 1 week post-infection; type: organism-based; details: in vivo; in short: as §5
# [20] = Therapeutic index, ratio of MCC50 for human HeLa cells to MIC for inhibition of flavodoxin in Helicobacter pylori SS1 assessed as reduction in bacterial growth; type: toxicity; details: HeLa cells versus Helicobacter pylori SS1, read-out: TI; in short: as §4
# [21] = Therapeutic index, ratio of MCC50 for human HeLa cells to MIC for inhibition of flavodoxin in metronidazole-resistant Helicobacter pylori isolate 1 assessed as reduction in bacterial growth; type: toxicity; details: read-out: TI; in short: as §4
# [22] = Therapeutic index, ratio of MCC50 for human HeLa cells to MIC for inhibition of flavodoxin in rifampicin-resistant Helicobacter pylori isolate 5 assessed as reduction in bacterial growth; type: toxicity; details: read-out: TI; in short: as §4
# [23] = Stability of the compound in DMSO-d6 at pH 1 incubated for 19 hrs under shaking condition by 1H-NMR analysis; type: physicochemical; details: pH 1, 19 h
# [24] = Toxicity in NMRI mouse assessed as change in body weight at 1 to 20 mg/100g, po administered daily via gavage for 8 days; type: organism-based; details: in vivo, 192 h
# [25] = Therapeutic index, ratio of MCC50 for human HeLa cells to MIC for inhibition of flavodoxin in metronidazole-resistant Helicobacter pylori isolate 3 assessed as reduction in bacterial growth; type: toxicity; details: read-out: TI; in short: as §4
# [26] = Therapeutic index, ratio of MCC50 for human HeLa cells to MIC for inhibition of flavodoxin in metronidazole-resistant Helicobacter pylori isolate 2 assessed as reduction in bacterial growth; type: toxicity; details: read-out: TI; in short: as §4
# [27] = Therapeutic index, ratio of MCC50 for human HeLa cells to MIC for inhibition of flavodoxin in clarithromycin/metronidazole-resistant Helicobacter pylori isolate 4 assessed as reduction in bacterial growth; type: toxicity; details: read-out: TI; in short: as §4
# [28] = system: Helicobacter pylori; assay: Antibacterial activity against Helicobacter pylori SS1 infected in NMRI mouse assessed as bacterial eradication at 10 mg/100g, po administered daily via gavage for 8 days starting from 1 week post-infection and measured 8 days post-last dose relative to control; type: functional; in short: as §6
# [29] = Therapeutic index, ratio of MCC50 for human HeLa cells to MIC for inhibition of flavodoxin in clarithromycin/metronidazole-resistant Helicobacter pylori isolate 6 assessed as reduction in bacterial growth; type: toxicity; details: read-out: TI; in short: as §4
Structure (SMILES),Activity [2],MIC [3] [µM],Activity [4],Activity [5],selectivity ratio [8],CC50 [10] [µM],MIC [11] [µM],MIC [13] [µM],selectivity ratio [14],Activity [15],further results
NCCc1cc(C(F)(F)F)cc(C(F)(F)F)c1,Active,31,Active,Non-Toxic,> 16,> 500,31,> 249,> 16,Non-Toxic,Activity [1]: Non-Toxic; Activity [6]: Active; Activity [7]: Non-Toxic; Activity [9]: Non-Toxic; Activity [12]: Active
COc1ccc(C[S+]([O-])c2ccc(N)c3nonc23)cc1 (centres undefined),Active,26,Active,Non-Toxic,> 19,> 1000,53,105,> 39,Non-Toxic,Activity [16]: Non-Toxic; Activity [17]: Active; Activity [18]: 60%; Activity [19]: Non-Toxic; selectivity ratio [20]: > 9.5; selectivity ratio [21]: 9.5; selectivity ratio [22]: 9.5; Stability [23]: Stable; Activity [24]: Non-Toxic; selectivity ratio [25]: 9.5; selectivity ratio [26]: 9.5; selectivity ratio [27]: 9.5; Activity [28]: 5%; selectivity ratio [29]: 9.5
